Data on 97 compounds can be found in ChEMBL document CHEMBL4513216, “Probing the Open Global Health Chemical Diversity Library for Multistage-Active Starting Points for Next-Generation Antimalarials” (ACS Infect Dis, 2020).

This series is described as follows: Toxicity liver stage against HepG2, at 10uM. It is filed as cell-based. More on the design: test concentration 10 uM, cell line HepG2-A16-CD81EGFP. As to conditions: human, HepG2-A16-CD81EGFP cells; read-out: INHIBITION
An outline of the steps: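 Uninfected HepG2-A16-CD81EGFP cells, 3 × 10^3 per well, 1536-well, plated on prespotted compound at 10 μM final, parasite-free screening media added to match infected plates; puromycin 10 μM positive, DMSO 0.5% negative; run in parallel with 48 h PbLuc assay at 37 °C, 5% CO2; viability by CellTiter-Glo luminescence, normalized to controls.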
In the case of `CO[C@H]1COCCN(C(=O)c2ccc(C(F)(F)F)cc2)C1`, the cytotoxicity at 10 µM came to 4.94%.
The value for `Cc1nccn1-c1ccc(=O)n(CCNC(=O)c2cccs2)n1` was -5.51%.
The same measure for `COCCN1CCN(c2ccc3ccc(C(=O)NC4CC4)cn23)CC1`: -4.37%; for `CCS(=O)(=O)N1CCOC2(COCCN(C(C)=O)C2)C1` (configuration not stated): 15.7%.
With `Cc1nnc([C@@H]2C[C@H]3CN(C(=O)c4sccc4C)C[C@H]3O2)[nH]1`, the cytotoxicity at 10 µM was 16%.
The same measure for `COCCCN1CCCCC12CC(=O)N(Cc1ccccn1)C2` (configuration not stated): 1.95%.
In the case of `CCOC(=O)c1cnn(-c2cc(Oc3cc(C)ccc3C)ncn2)c1N`, the cytotoxicity at 10 µM is 11.3%.
Consider `Cc1cnc(N2C(=O)CSC2c2ccccc2)s1` (configuration not stated), for which the cytotoxicity at 10 µM was -1.14%.
The same measure for `O=C1CC(c2ccsc2)c2c(n(C3CCOCC3)[nH]c2=O)N1` (configuration not stated): 0.847%.
The same measure for `CCc1nc(Nc2ccc(C(=O)NC)cc2)c2c(n1)c(C)nn2CC`: 9.38%; for `c1cn(-c2nccnc2C2CCCN(C3CCOCC3)C2)cn1` (configuration not stated): 4.19%.
The value for `CN(CC1CCOCC1)C1CCCN(c2ccccn2)C1` (configuration not stated) was -0.48%; that for `O=C(c1ccccc1F)N1CCOC(c2nc(-c3ncccn3)no2)C1` (configuration not stated) was -2.5%; that for `O=C(NC[C@]1(O)CN(Cc2ccc(F)cc2)C[C@H]1O)c1ccccn1` was -7.8%.
`CN(Cc1cnn(C)c1)CC(O)c1ccc2c(c1)OCCCO2` (configuration not stated): the cytotoxicity at 10 µM came to 2.85%.
In the case of `CC(C)C(C(=O)N(C)C)c1cccc(Cl)c1` (configuration not stated), the cytotoxicity at 10 µM came out at 6.14%.
The same measure for `CCCS(=O)(=O)CC(=O)NC(C)c1cccc(-n2cccn2)c1` (configuration not stated): 6%; for `Cc1ncc(C(=O)NCCNc2ncccn2)s1`: 3.79%.
For the compound `Cc1noc(C(C)Nc2ccc3oc(C(C)C)nc3c2)n1` (configuration not stated), the cytotoxicity at 10 µM is -7.84%.
The same measure for `Cc1nc(CN(C)S(=O)(=O)c2ccc(F)cc2Br)no1`: -6.26%; for `CCn1ccnc1CN1CCN(C(C)C(=O)NCc2ccco2)CC1` (configuration not stated): 7.79%; for `Cn1c(=O)n(C)c2cc(NS(=O)(=O)Cc3cccc(F)c3)ccc21`: 6.37%.
As for `CCC(CO)NC(=O)Nc1ccc(OCC(F)(F)F)c(C)c1` (configuration not stated), the cytotoxicity at 10 µM is 10.9%.
The same measure for `CC(C)(C)c1cc(=O)[nH]c(C2(N)CCCC2)n1`: 8.79%; for `Cc1cc(CNC2(CO)CCOCC2)ccc1Br`: 17.4%.
As for `c1cc(CCN2CCCC2CN2CCCCC2)ccn1` (configuration not stated), the cytotoxicity at 10 µM turned out to be 0.295%.
As for `CC1CN(S(=O)(=O)c2ccc(F)cc2)c2cccnc2O1` (configuration not stated), the cytotoxicity at 10 µM was -0.781%.
The same measure for `CCc1cc(=O)[nH]c(-c2ccc(NCCc3ccc(O)cc3)nc2)n1`: 61.1%; for `CCC(C)(CO)NC(=O)Nc1cc2c(cc1SC)OCCO2` (configuration not stated): -10.5%; for `CCOc1ccccc1N(C)C(=O)c1ccc(Cl)cn1`: 0.0381%.
The same measure for `O=C(NCC1(N2CCOCC2)CCSC1)Nc1ccccn1` (configuration not stated): 8.64%; for `CCOc1cc(C)ccc1NS(=O)(=O)c1cc(C)c(C(=O)O)s1`: -6.44%; for `CCN(CC(C)C#N)C(=O)CSc1ccc(C(F)(F)F)cn1` (configuration not stated): 9.81%.
The value for `Cc1cccc(S(=O)(=O)NC(=O)CCc2cscn2)c1` was 0.983%; that for `CCc1ccc(C(=O)N(CC)Cc2ccoc2)cc1S(C)(=O)=O` was -4.89%; that for `O=C(NCCNC(=O)C1CCCCC1)NCCn1cccc1` was 2.89%.
As for `CCN(CC)CCNC(=O)c1ccc(Cl)c(NS(C)(=O)=O)c1`, the cytotoxicity at 10 µM stood at 5.53%.
The same measure for `Cc1noc(OCCOc2ccc(C#N)cc2)n1`: 0.00742%.
The value for `Cn1ncnc1CNC1CCc2cc(Cl)ccc21` (configuration not stated) was 9.57%; that for `N#CCCN(Cc1cccnc1)C(=O)c1ccc(-n2cnnn2)cc1` was 4.59%; that for `CC(C)OC(=O)NCc1ccc(NCc2cnn(C(C)(C)C)c2)cc1` was -0.741%.
Regarding `CC1CCN(C(=O)NCC(=O)N(C)CC(F)(F)F)C1` (configuration not stated), the cytotoxicity at 10 µM came to 1.82%.
As for `CC(C)n1ncc2c1NC(=O)C(C#N)C21CCCCC1` (configuration not stated), the cytotoxicity at 10 µM was -0.47%.
The same measure for `O=C(NC[C@H]1C[C@@H]2CN(C(=O)c3ccco3)C[C@@H]2O1)c1ccsc1`: -90.8%; for `Cn1cc(CNC2CCc3c(ccc(=O)n3C)C2)cn1` (configuration not stated): -115%; for `COc1nn(C)c2c1CCCN(C(=O)c1cnccn1)C2`: -84.3%.
The same measure for `CN(C)c1nccc(NCc2cc(-c3cccs3)n[nH]2)n1`: -5.03%.
The value for `O=c1[nH]c(-c2ccncc2)ncc1-c1ccnc(NC2CC2)n1` was -11.7%; that for `NS(=O)(=O)NCc1cc(-c2ccco2)n(CC(F)(F)F)n1` was -4.41%; that for `OCc1ccc(-c2nccn2CCc2nc3c(s2)CCCC3)o1` was 4.71%.
Regarding `CCCn1c(C)c(CC(=O)NC(C)CO)c2c1CC(C)(C)CC2=O` (configuration not stated), the cytotoxicity at 10 µM was -10.5%.
Take `Cc1cc(-c2ccc(C(C)N3CCOCC3)cc2)cnc1N` (configuration not stated): the cytotoxicity at 10 µM was -2.36%.
The same measure for `CC(C)N1CC2(CCC1=O)CCN(C(=O)c1cc(F)ccc1Cl)CC2`: 0.247%; for `CC(=O)N1C[C@H](NC(=O)c2ccnc(N)c2)[C@@H](C(C)C)C1`: 8.64%; for `CN(C)C(C(=O)N1CCN(CC(F)(F)F)CC1)c1ccccc1F` (configuration not stated): -2.42%.
The same measure for `c1ccc(Cn2cccn2)c(CN2CCCCC2CCn2ccnc2)c1` (configuration not stated): -12%; for `O=C(NCCCn1cnnc1)C1CCCN(C2CCCC2)C1` (configuration not stated): -0.121%; for `OC1CCCOC12CCN(Cc1nnc(-c3cccnc3)o1)CC2` (configuration not stated): 4.49%.
With `CCOc1ccc(C(=O)N2CCCC(c3nccn3C)C2)cc1OCC` (configuration not stated), the cytotoxicity at 10 µM was -6.77%.
The value for `Cc1cc2[nH]c(CN3CCOC(C(F)(F)F)C3)cc(=O)n2n1` (configuration not stated) was -21.2%.
The same measure for `CC(C1CCN(Cc2cnc(-c3cccs3)nc2)CC1)N(C)C` (configuration not stated): -11.3%; for `CC(=O)C1(c2ccccc2)CCN(C(=O)c2ccn3nnnc3c2)CC1`: -4.97%.
The value for `Cc1cc(C)n2nc(C(=O)N3CCCC4(CCOC4)C3)cc2n1` (configuration not stated) was 7.73%.
As to `Cc1cccnc1N1CCN(Cc2cc(O)c3cccc(F)c3n2)CC1`, the cytotoxicity at 10 µM was 2.2%.
The same measure for `O=C(NCCOc1ccccc1)C1NCCc2[nH]cnc21` (configuration not stated): 8.01%; for `CC(C)(C)n1cc(C2=CCN(CCc3ccccn3)CC2)cn1`: -0.505%.
The same measure for `CCn1cc(CNc2ccc3nccnc3c2)cn1`: 1.42%; for `NCCn1cc(C(=O)N2CCCCCC2c2cccc(F)c2)nn1` (configuration not stated): 8.48%.
`O=C([C@@H](O)Cc1ccccc1)N1CCCn2cncc2C1`: the cytotoxicity at 10 µM was 2.55%.
For `CN(Cc1noc(-c2ccccc2)n1)C(=O)CSc1nnc(N)s1`, the cytotoxicity at 10 µM came to 0.712%.
The value for `Cc1nnc(-c2cccc(N3CCC(NC4CCSC4)CC3)c2)s1` (configuration not stated) was 0.276%; that for `CCOc1ccccc1-c1cc2c(cc1C(N)=O)OCO2` was 5.05%.
The value for `CCCc1nc(C(=O)N2CCN(C(=O)OC)CC2)cs1` was -9.85%.
The same measure for `CC(C)N1CCC(Cc2cc(-c3ccccc3C(=O)O)ncn2)CC1`: -5.28%; for `CCOc1ncccc1NC(=O)N1CCN(Cc2ccncc2)CC1`: -2.54%; for `CC1CN(C)CCN1CC(=O)NCCOc1ccc2c(c1)OCO2` (configuration not stated): -6.66%.
Consider `Cc1cc(C)n(CC2CN(CC(=O)NCc3cccs3)CCO2)n1` (configuration not stated), for which the cytotoxicity at 10 µM was -9.89%.
The same measure for `CCS(=O)(=O)N(C)CCCNCc1c(C)nn(C)c1N(C)C`: -8.72%.
As for `c1csc(-c2nc(CNC3CCc4ncnn4C3)co2)c1` (configuration not stated), the cytotoxicity at 10 µM was -5.69%.
For `Cc1cc(C)n(CC2CN(CCOc3cccc(F)c3)CCO2)n1` (configuration not stated), the cytotoxicity at 10 µM was -7.44%.
For `CN(CC(=O)N1CCN(c2ccccc2F)CC1)c1cnccn1`, the cytotoxicity at 10 µM is -0.341%.
The same measure for `CN(Cc1nnc(-c2ccco2)o1)C1CCCN(c2cccnn2)C1` (configuration not stated): -7.39%; for `COc1cccc(COCC(=O)N2CCCC(n3ccnc3C)C2)c1` (configuration not stated): -7.77%; for `Cc1nn(C)c(Cl)c1C1CCCN1C(=O)c1cc(Cl)c[nH]1` (configuration not stated): -6.83%.
The same measure for `CC(=O)Nc1ccc(Oc2cc(C)nc(C3CCNCC3)c2)cc1`: 2.69%.
The value for `Cc1cccc(CN2C(=O)CCC23CCN(C(=O)N2CCCC2)CC3)n1` was 4.56%.
As to `O=C(c1ccc[nH]1)N1CCn2cc(CN3CCCC3)nc2C1`, the cytotoxicity at 10 µM came to 3.09%.
The same measure for `c1cnc(N2CC3(CCN(CC4CCOC4)CC3)c3ccccc32)nc1` (configuration not stated): -6.78%.
On to `CN(C)CC(=O)N1CCC2(CC1)Cc1ccccc1CN(C)C2=O`, for which the cytotoxicity at 10 µM is -2.96%.
The same measure for `Fc1cccc(CN2C[C@@H]3CN(Cc4ccccn4)C[C@@H]3C2)c1`: -1.07%; for `N#Cc1cccc(C(=O)N2CCc3c(COCC4CC4)cncc3C2)c1`: 8.25%.
Turning to `COc1ccc(CN2CCC3(CC2)CC(CC(=O)NC(C)C)CO3)cc1` (configuration not stated), the cytotoxicity at 10 µM is -1.27%.
The value for `c1coc(CN2CCC3(CCOCC3COCC3CC3)CC2)c1` (configuration not stated) was 2.79%.
The value for `Cc1occc1C(=O)N1CCO[C@H]2[C@H](Oc3cccnc3)CC[C@@H]21` was -93.4%; that for `CC(=O)c1cc(C(=O)N2CC[C@H]3CC[C@@H](C2)N3C)c(=O)[nH]c1C` was 11.4%; that for `O=S(=O)(c1cccnc1)N1C[C@H]2CC[C@@H](C1)N(Cc1ccccc1)C2` was -5.79%.
Consider `CN(C)c1nc2cn(C3CCSCC3)c(=O)c-2c[nH]1`, for which the cytotoxicity at 10 µM is 8.56%.
